≈ marks a conversion by molar mass, not a printed value. Where a SMILES comes first, the peptide text is derived from it. [ ]: non-standard residue; d: D form. The star is where a group is joined. dPhe(4-Cl) = N[C@H](Cc1ccc(Cl)cc1)C(=O)O; d2Nal = N[C@H](Cc1ccc2ccccc2c1)C(=O)O; Lys(iPr) = CC(C)NCCCC[C@H](N)C(=O)O; d3Pal = N[C@H](Cc1cccnc1)C(=O)O; Nicotinoyl = O=C(c1cccnc1)*
Experiments:
Rattus norvegicus [1] = organism: Rattus norvegicus; assay: In vitro histamine release from isolated rat mast cells.; format: functional; settings: read-out: ED50 (the source's name)
How it was run: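 Histamine release from rat mast cells in vitro, run in duplicate with mast cells from three different rats. LHRH and Nal-Arg standards were included with each set of analogues. The read-out was the ED50 in μg/mL, reported as mean ± SEM.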

Rattus norvegicus [2] = organism: Rattus norvegicus; assay: Compound was evaluated for its ovulating activity in anti-ovulatory assay (AOA) by using 10 rats at the dose of 2 microgram; format: functional
How it was run: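 Standard antiovulatory assay in 4-day cycling female rats, 10 rats per dose group. Each analogue was given at the stated dose in μg per rat, and the read-out was the number of rats ovulating out of 10.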

| Structure (SMILES) | EC50 (Rattus norvegicus [1]) [µg/mL] | AOA (Rattus norvegicus [2]) |
| --- | --- | --- |
| CC(=O)N[C@H](Cc1ccc2ccccc2c1)C(=O)N[C@H](Cc1ccc(Cl)cc1)C(=O)N[C@H](Cc1cccnc1)C(=O)N[C@@H](CO)C(=O)N[C@@H](CCCCNC(=O)c1ccccn1)C(=O)N[C@H](CCCCNC(=O)c1ccccn1)C(=O)N[C@@H](CCCCNC(C)C)C(=O)N[C@@H](CCCCNC(=O)c1cccnc1)C(=O)N1CCC[C@H]1C(=O)N[C@H](C)C(N)=O | 70 (≈ 40.9 µM) | 8 |
| CC(=O)N[C@H](Cc1ccc2ccccc2c1)C(=O)N[C@H](Cc1ccc(Cl)cc1)C(=O)N[C@H](Cc1c[nH]c2ccccc12)C(=O)N[C@@H](CO)C(=O)N[C@@H](Cc1ccc(O)cc1)C(=O)N[C@H](CCCN=C(N)N)C(=O)N[C@@H](CCCN=C(N)N)C(=O)N[C@@H](CC(C)C)C(=O)N1CCC[C@H]1C(=O)N[C@H](C)C(N)=O | 2.4 (≈ 1.63 µM) | 10 |
| CC(=O)N[C@H](Cc1ccc2ccccc2c1)C(=O)N[C@H](Cc1ccc(Cl)cc1)C(=O)N[C@H](Cc1c[nH]c2ccccc12)C(=O)N[C@@H](CO)C(=O)N[C@@H](Cc1ccc(O)cc1)C(=O)N[C@H](CCCN=C(N)N)C(=O)N[C@@H](CC(C)C)C(=O)N[C@@H](CCCN=C(N)N)C(=O)N1CCC[C@H]1C(=O)N[C@H](C)C(N)=O (Ac-[d2Nal][dPhe(4-Cl)][dW]SY[dR]LRP[dA]-NH2) | 0.1 (≈ 0.0681 µM) |  |
| CC(=O)N[C@H](Cc1ccc2ccccc2c1)C(=O)N[C@H](Cc1ccc(Cl)cc1)C(=O)N[C@H](Cc1cccnc1)C(=O)N[C@@H](CO)C(=O)N[C@@H](CCCCNC(=O)c1cccnc1)C(=O)N[C@H](CCCCNC(=O)c1cccnc1)C(=O)N[C@@H](CC(C)C)C(=O)N[C@@H](CCCCNC(C)C)C(=O)N1CCC[C@H]1C(=O)N[C@H](C)C(N)=O [Antide] (Ac-[d2Nal][dPhe(4-Cl)][d3Pal]SK(Nicotinoyl)[dK](Nicotinoyl)L[Lys(iPr)]P[dA]-NH2) | > 300 |  |
